According to ChEMBL document CHEMBL1125165, “Inhibition of ornithine decarboxylase by the isomers of 1,4-dimethylputrescine” (J Med Chem, 1990):
Several values for one entry are separate records, joined by “and”; a condition that tells them apart may be missing. Identical values can stand only once. One block for each compound: values may come before it.

Tests used:
[1] = molecular target: T1, Ornithine decarboxylase (Rattus norvegicus) (UniProt P09057); test: In vivo inhibitory activity against Ornithine Decarboxylase (ODC) in H-35 hepatoma cells; type: functional; design: unit not given here
T1 sequence (whole entry): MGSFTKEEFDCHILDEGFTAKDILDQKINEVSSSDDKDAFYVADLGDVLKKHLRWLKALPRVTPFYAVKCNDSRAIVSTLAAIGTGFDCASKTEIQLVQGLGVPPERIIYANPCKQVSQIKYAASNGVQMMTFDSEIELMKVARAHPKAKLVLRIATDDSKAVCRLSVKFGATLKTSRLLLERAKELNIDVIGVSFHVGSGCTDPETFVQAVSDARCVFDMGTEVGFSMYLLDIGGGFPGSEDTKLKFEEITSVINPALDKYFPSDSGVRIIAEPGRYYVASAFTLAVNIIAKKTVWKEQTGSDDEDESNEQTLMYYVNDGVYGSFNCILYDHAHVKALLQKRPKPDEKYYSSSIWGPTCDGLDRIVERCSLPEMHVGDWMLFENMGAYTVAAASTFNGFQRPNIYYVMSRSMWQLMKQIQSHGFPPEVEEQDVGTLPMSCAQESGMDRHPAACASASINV

[2] = molecular target: T1, Ornithine decarboxylase (Rattus norvegicus); test: In vivo inhibitory activity against Ornithine Decarboxylase (ODC) in rats; type: functional, organism-based; design: concentration or dose not given beside the values
[3] = (§1) In vitro inhibitory activity against Ornithine Decarboxylase (ODC) isolated from the livers of thioactamide treated rats.; type: functional, tissue-based, Rattus norvegicus, Liver
Summary of the method: (§2)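 ODC was partially purified from livers of rats injected with thioacetamide (100 mg/kg), with specific activity 0.2 nmol/min per mg protein. Activity was measured in vitro across inhibitor concentrations. Ki was obtained by replotting apparent Km against inhibitor concentration.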

Ornithine decarboxylase = molecular target: T2, Ornithine decarboxylase (Rattus norvegicus, UniProt P09057); test: as §1; type: functional, tissue-based, Liver; summary of the method: as §2
T2 sequence (P09057 whole entry): T1 sequence (whole entry)

Rattus norvegicus [4] = species on record: Rattus norvegicus; test: Effect on spermine content of (+) isomer Dexamethasone treated rats after 4 hour; type: functional
Summary of the method: (§3)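 Female Wistar rats (100-130 g) were pretreated with dexamethasone or thioacetamide, and the analogue was given ip in saline-buffered solution. Liver was sampled 1 h or 3-4 h later. Free polyamines and analogue were measured in perchloric extracts. Polyamines are expressed as % of the inducer-treated liver content. Analogue is expressed as % of the total injected per g liver (10 ± 0.5 μmol). Mean ± SD, three experiments in duplicate.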

Rattus norvegicus [5] = species on record: Rattus norvegicus; test: Effect on spermine content of (-) isomer Dexamethasone treated rats after 1 hour; type: functional; summary of the method: as §3
Rattus norvegicus [6] = species on record: Rattus norvegicus; test: Effect on spermine content of Dexamethasone treated rats.; type: functional; summary of the method: as §3
Rattus norvegicus [7] = species on record: Rattus norvegicus; test: Effect on spermine content of Thioacetamide treated rats after 1 hr; type: functional; summary of the method: as §3
Rattus norvegicus [8] = species on record: Rattus norvegicus; test: Effect on spermine content of Thioacetamide treated rats after 3 hour; type: functional; summary of the method: as §3
Rattus norvegicus [9] = species on record: Rattus norvegicus; test: Effect on spermine content of Thioacetamide treated rats after 3 hr; type: functional; summary of the method: as §3
Rattus norvegicus [10] = species on record: Rattus norvegicus; test: Effect on spermine content of Thioacetamide treated rats.; type: functional; summary of the method: as §3
Rattus norvegicus [11] = species on record: Rattus norvegicus; test: Effect on spermine content of meso isomer Dexamethasone treated rats after 1 hour; type: functional; summary of the method: as §3
Rattus norvegicus [12] = species on record: Rattus norvegicus; test: Effect on spermine content of meso isomer Dexamethasone treated rats after 4 hour; type: functional; summary of the method: as §3
Rattus norvegicus [13] = species on record: Rattus norvegicus; test: Effect on spermidine content of Thioacetamide treated rats.; type: functional; summary of the method: as §3
Rattus norvegicus [14] = species on record: Rattus norvegicus; test: Effect on spermidine content of meso isomer Dexamethasone treated rats after 1 hour; type: functional; summary of the method: as §3
Rattus norvegicus [15] = species on record: Rattus norvegicus; test: Effect on spermidine content of meso isomer Dexamethasone treated rats after 4 hour; type: functional; summary of the method: as §3
Rattus norvegicus [16] = species on record: Rattus norvegicus; test: Effect on spermine content of (+) isomer Dexamethasone treated rats after 1 hour; type: functional; summary of the method: as §3
Rattus norvegicus [17] = species on record: Rattus norvegicus; test: Effect on 1,4-Dimethylputrescine content of (+) isomer Dexamethasone treated rats after 1 hour; type: functional; summary of the method: as §3
Rattus norvegicus [18] = species on record: Rattus norvegicus; test: Effect on 1,4-Dimethylputrescine content of (-) isomer Dexamethasone treated rats after 1 hour; type: functional; summary of the method: as §3
Rattus norvegicus [19] = species on record: Rattus norvegicus; test: Effect on 1,4-Dimethylputrescine content of (-) isomer Dexamethasone treated rats after 4 hour; type: functional; summary of the method: as §3
Rattus norvegicus [20] = species on record: Rattus norvegicus; test: Effect on 1,4-Dimethylputrescine content of Thioacetamide treated rats after 1 hr; type: functional; summary of the method: as §3
Rattus norvegicus [21] = species on record: Rattus norvegicus; test: Effect on 1,4-Dimethylputrescine content of Thioacetamide treated rats after 3 hr; type: functional; summary of the method: as §3
Rattus norvegicus [22] = species on record: Rattus norvegicus; test: Effect on 1,4-Dimethylputrescine content of meso isomer Dexamethasone treated rats after 1 hour; type: functional; summary of the method: as §3
Rattus norvegicus [23] = species on record: Rattus norvegicus; test: Effect on 1,4-Dimethylputrescine content of meso isomer Dexamethasone treated rats after 4 hour; type: functional; summary of the method: as §3
Rattus norvegicus [24] = species on record: Rattus norvegicus; test: Effect on 1,4-Dimethylputrescinecontent of (+) isomer Dexamethasone treated rats after 4 hour; type: functional; summary of the method: as §3
Rattus norvegicus [25] = species on record: Rattus norvegicus; test: Effect on putrescine content of (+) isomer Dexamethasone treated rats after 1 hour; type: functional; summary of the method: as §3
Rattus norvegicus [26] = species on record: Rattus norvegicus; test: Effect on putrescine content of (+) isomer Dexamethasone treated rats after 4 hour; type: functional; summary of the method: as §3
Rattus norvegicus [27] = species on record: Rattus norvegicus; test: Effect on putrescine content of (-) isomer Dexamethasone treated rats after 1 hour; type: functional; summary of the method: as §3
Rattus norvegicus [28] = species on record: Rattus norvegicus; test: Effect on putrescine content of (-) isomer Dexamethasone treated rats after 4 hr; type: functional; summary of the method: as §3
Rattus norvegicus [29] = species on record: Rattus norvegicus; test: Effect on putrescine content of Thioacetamide treated rats after 3 hr; type: functional; summary of the method: as §3
Rattus norvegicus [30] = species on record: Rattus norvegicus; test: Effect on putrescine content of Thioacetamide treated rats.; type: functional; summary of the method: as §3
Rattus norvegicus [31] = species on record: Rattus norvegicus; test: Effect on putrescine content of meso isomer Dexamethasone treated rats after 1 hour; type: functional; summary of the method: as §3
Rattus norvegicus [32] = species on record: Rattus norvegicus; test: Effect on putrescine content of meso isomer Dexamethasone treated rats after 4 hour; type: functional; summary of the method: as §3
Rattus norvegicus [33] = species on record: Rattus norvegicus; test: Effect on spermidine content of (+) isomer Dexamethasone treated rats after 1 hour; type: functional; summary of the method: as §3
Rattus norvegicus [34] = species on record: Rattus norvegicus; test: Effect on spermidine content of (+) isomer Dexamethasone treated rats after 4 hour; type: functional; summary of the method: as §3
Rattus norvegicus [35] = species on record: Rattus norvegicus; test: Effect on spermidine content of (-) isomer Dexamethasone treated rats after 1 hour; type: functional; summary of the method: as §3
Rattus norvegicus [36] = species on record: Rattus norvegicus; test: Effect on spermidine content of (-) isomer Dexamethasone treated rats after 4 hour; type: functional; summary of the method: as §3
Rattus norvegicus [37] = species on record: Rattus norvegicus; test: Effect on spermidine content of Dexamethasone treated rats.; type: functional; summary of the method: as §3
Rattus norvegicus [38] = species on record: Rattus norvegicus; test: Effect on spermidine content of Thioacetamide treated rats after 1 hr; type: functional; summary of the method: as §3
Rattus norvegicus [39] = species on record: Rattus norvegicus; test: Effect on spermidine content of Thioacetamide treated rats after 3 hr; type: functional; summary of the method: as §3
Rattus norvegicus [40] = species on record: Rattus norvegicus; test: Effect on spermine content of (-) isomer Dexamethasone treated rats after 4 hour; type: functional; summary of the method: as §3
Rattus norvegicus [41] = species on record: Rattus norvegicus; test: Effect on putrescine content of Dexamethasone treated rats.; type: functional; summary of the method: as §3

Structure (SMILES): CC(N)CCC(C)N (single isomer, unassigned; (+))
Activity [1]: 96 | Inhibition [2]: 98%

Structure (SMILES): CC(CN)C(C)CN (mixture of isomers)
Ki [3]: 1 mM

Structure (SMILES): CC(N)CC(C)CN (mixture of isomers)
Activity [1]: 85 | Inhibition [2]: 76% | Ki (Ornithine decarboxylase): 2.9 mM

Structure (SMILES): CC(N)CCC(C)N (stereo unspecified) [listing 1 of 2 here]
Polyamine content (Rattus norvegicus [4]): 1800 nM/g | Polyamine content (Rattus norvegicus [5]): 2240 nM/g | Polyamine content (Rattus norvegicus [6]): 2170 nM/g | Polyamine content (Rattus norvegicus [7]): 2600 nM/g and 2500 nM/g and 2350 nM/g | Polyamine content (Rattus norvegicus [8]): 2600 nM/g | Polyamine content (Rattus norvegicus [9]): 3000 nM/g and 2350 nM/g | Polyamine content (Rattus norvegicus [10]): 2400 nM/g | Polyamine content (Rattus norvegicus [11]): 2060 nM/g | Polyamine content (Rattus norvegicus [12]): 2250 nM/g | Polyamine content (Rattus norvegicus [13]): 2680 nM/g | Polyamine content (Rattus norvegicus [14]): 1920 nM/g | Polyamine content (Rattus norvegicus [15]): 2280 nM/g | Polyamine content (Rattus norvegicus [16]): 1930 nM/g | Polyamine content (Rattus norvegicus [17]): 1800 nM/g | Polyamine content (Rattus norvegicus [18]): 1640 nM/g | Polyamine content (Rattus norvegicus [19]): 40 nM/g | Polyamine content (Rattus norvegicus [20]): 2700 nM/g and 1850 nM/g and 2800 nM/g | Polyamine content (Rattus norvegicus [21]): 1550 nM/g and 900 nM/g and 1150 nM/g | Polyamine content (Rattus norvegicus [22]): 1640 nM/g | Polyamine content (Rattus norvegicus [23]): 50 nM/g | Polyamine content (Rattus norvegicus [24]): 400 nM/g | Polyamine content (Rattus norvegicus [25]): 60 nM/g | Polyamine content (Rattus norvegicus [26]): 660 nM/g | Polyamine content (Rattus norvegicus [27]): 100 nM/g | Polyamine content (Rattus norvegicus [28]): 580 nM/g | Polyamine content (Rattus norvegicus [29]): 290 nM/g and 510 nM/g and 410 nM/g | Polyamine content (Rattus norvegicus [30]): 1370 nM/g | Polyamine content (Rattus norvegicus [31]): 160 nM/g | Polyamine content (Rattus norvegicus [32]): 890 nM/g | Polyamine content (Rattus norvegicus [33]): 2180 nM/g | Polyamine content (Rattus norvegicus [34]): 850 nM/g | Polyamine content (Rattus norvegicus [35]): 1280 nM/g | Polyamine content (Rattus norvegicus [36]): 2080 nM/g | Polyamine content (Rattus norvegicus [37]): 2300 nM/g | Polyamine content (Rattus norvegicus [38]): 1870 nM/g and 1950 nM/g and 2800 nM/g | Polyamine content (Rattus norvegicus [39]): 2400 nM/g and 1475 nM/g and 2500 nM/g | Polyamine content (Rattus norvegicus [40]): 2220 nM/g | Polyamine content (Rattus norvegicus [41]): 980 nM/g

Next, values leading:

Activity [1]: 72 | Inhibition [2]: 30%
Structure (SMILES): CNCCCCNC

Activity [1]: 90 | Inhibition [2]: 55% | Ki (Ornithine decarboxylase): 3.3 mM
Structure (SMILES): NCCCCN [PUTRESCINE]

Activity [1]: 68 | Inhibition [2]: 60% | Ki (Ornithine decarboxylase): 3 mM
Structure (SMILES): CN(C)CCCCN

Activity [1]: 97 | Inhibition [2]: 97%
Structure (SMILES): CC(N)CCC(C)N (single isomer, unassigned; (-))

Activity [1]: 75 | Inhibition [2]: 70% | Ki (Ornithine decarboxylase): 3.8 mM
Structure (SMILES): CC(N)C(C)CCN (mixture of isomers)

Activity [1]: 90 | Inhibition [2]: 93%
Structure (SMILES): CC(N)CCC(C)N (stereo unspecified) [listing 2 of 2 here]

Activity [1]: 91 | Inhibition [2]: 96%
Structure (SMILES): CC(N)CCC(C)N (racemic)
